From ChEMBL document CHEMBL4270511, “Rational design and screening of peptide-based inhibitors of heat shock factor 1 (HSF1)” (Bioorg Med Chem, 2018) come the findings set out here.

Calls of active or inactive are those of the source. The calls are words filed in the database; no cut-off is given here.

Assay [1] addresses T1, Heat shock factor protein 1 (Homo sapiens) (UniProt Q00613).
T1 sequence (whole entry): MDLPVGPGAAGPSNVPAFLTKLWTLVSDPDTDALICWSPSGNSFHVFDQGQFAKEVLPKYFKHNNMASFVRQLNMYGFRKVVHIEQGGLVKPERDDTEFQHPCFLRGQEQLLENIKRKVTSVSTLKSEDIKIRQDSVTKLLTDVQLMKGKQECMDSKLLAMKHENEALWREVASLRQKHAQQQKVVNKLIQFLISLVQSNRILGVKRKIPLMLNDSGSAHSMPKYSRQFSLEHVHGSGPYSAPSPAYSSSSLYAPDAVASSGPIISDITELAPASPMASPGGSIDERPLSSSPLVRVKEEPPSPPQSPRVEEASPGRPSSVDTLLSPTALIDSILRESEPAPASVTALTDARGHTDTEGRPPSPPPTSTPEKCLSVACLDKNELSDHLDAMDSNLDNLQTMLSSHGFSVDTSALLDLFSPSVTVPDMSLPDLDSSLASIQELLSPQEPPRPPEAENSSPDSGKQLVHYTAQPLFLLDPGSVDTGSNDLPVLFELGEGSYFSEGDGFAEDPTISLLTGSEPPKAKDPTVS
The assay is described as follows: Inhibition of recombinant human HSF1 expressed in Escherichia coli BL21 (DE3) assessed as reduction in HSF1 trimer-5-fluorescein labeled HSE interaction at 400 uM preincubated for 1 hr followed by DNA tracer addition and measured after 15 mins by competitive fluorescence polarization assay. The method, boiled down: (§1)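 His-HSF1 trimer, expressed in BL21 E. coli and isolated by SEC, was shaken with peptide in DMSO for 1 h at room temperature. 5-fluorescein HSE tracer was then added to give final 250 nM trimer, 15 nM tracer and 5% DMSO, followed by 15 min shaking. FP read at 485/530 nm. Single-point final peptide level 400 μM, scored as % inhibition relative to DMSO and tracer-only signals. Dose-response used serial dilutions from 800 μM, with nonlinear-regression IC₅₀ fitting. Duplicates.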
In general terms: Fluorescence polarisation rises when a labelled molecule tumbles more slowly, as on binding a larger partner.

In assay [2] the target is T1, Heat shock factor protein 1 (Homo sapiens). As to the kind of experiment: (§2) Inhibition of recombinant human HSF1 expressed in Escherichia coli BL21 (DE3) assessed as reduction in HSF1 trimer-5-fluorescein labeled HSE interaction preincubated for 1 hr followed by DNA tracer addition and measured after 15 mins by competitive fluorescence polarization assay. In a few lines: as §1

Assay [3] deals with T2, Heat shock factor protein 1 (Homo sapiens, UniProt Q00613).
T2 sequence (Q00613 whole entry): T1 sequence (whole entry)
The assay is described as §2. The method, boiled down: as §1

Assay [4] concerns the target T1, Heat shock factor protein 1 (Homo sapiens). The assay is described as follows: Disruption of full length human HSF1 trimer structure at 20 uM after 30 mins by SDS-PAGE analysis.
The target is the same in assay [5]. As to the kind of experiment: Disruption of full length human HSF1 trimer structure at 20 uM after 30 mins by Western blot analysis. In a few lines:
(§3)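 SEC-purified full-length human HSF1 trimer (2 μM) incubated with 20 μM peptide (10-fold molar excess) or DMSO (2% v/v) at 4 °C for 30 min. Samples then run on Sephacryl S-400 SEC, and collected fractions analysed by immunoblot to follow oligomeric state.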
Background: In western blotting, separated proteins are transferred to a membrane and probed.

For assay [6] the target is unchanged. The assay is described as follows: (§4) Inhibition of recombinant human HSF1 expressed in Escherichia coli BL21 (DE3) assessed as reduction in HSF1 trimer-5-fluorescein labeled HSE interaction preincubated of protein with DNA tracer up to 24 hrs followed by compound addition and measured after 15 mins by fluorescence polarization assay. The settings on record: in the assay text read “measured after 1 hr” for “measured after 15 mins”. In a few lines: (§5)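 Peptide added to a pre-formed complex of HSF1 trimer (250 nM) and 5-fluorescein HSE tracer (15 nM), then co-incubated a further 1 h before FP reading at 485/530 nm. Buffer was 25 mM HEPES, 75 mM NaCl, pH 7.5, 10 mM MgCl₂, 0.01% Triton-X. IC₅₀ from nonlinear regression; duplicate experiments.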

Assay [7] deals with T2, Heat shock factor protein 1. The description is as §4. The note with it: in the assay text read “measured after 1 hr” for “measured after 15 mins”. In a few lines: as §5
Assay [8] has as its target T1, Heat shock factor protein 1 (Homo sapiens). The assay is described as follows: Disruption of full length human HSF1 trimer structure at 20 uM after 30 mins by size-exclusion chromatographic method. The method, boiled down: as §3
On the technique in general: SEC sorts molecules by how far they enter the pores of the column.

The test system of another assay is DNA. The assay is described as follows: Binding affinity to 5-fluorescein labeled HSE DNA (unknown origin) after 15 mins to 24 hrs by fluorescence polarization method. Type of assay: nucleic-acid assay. In a few lines:
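Tracer-binding control: peptides serially diluted from 400 μM, incubated with 15 nM 5-fluorescein HSE tracer alone (no protein) for 15 min, 1 h, 3 h and 24 h. Read by FP at excitation 485 nm and emission 530 nm, with 15-min mP values plotted. Buffer was 25 mM HEPES, 75 mM NaCl, pH 7.5, 10 mM MgCl₂, 0.01% Triton-X. Triplicates.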

Broadly, the inhibition is the change of the read-out against control, counted positive when it falls. In the case of Ac-DAMDSNL-NH2, the inhibition in [1] amounted to 21%.

Ac-DKNELSDHL-NH2: in assay [1], the inhibition turned out to be 0.4%.

For orientation: IC50 means the concentration that inhibits the measured activity by half. For the substance Ac-DKNELSDHLDAMDSNL-NH2, the inhibition entry in [2] was “Dose-dependent effect”; in assay [6] it was “Dose-dependent effect”; in [1], 91%. The figures for the IC50 in assay [3] and in assay [7] were 13 µM and 14 µM, respectively. The outcome in [4], in [5] and in assay [8] was inactive.

As to Ac-DVQLMKGKQECMDSKLLAMKHENEALWREV-NH2, the inhibition in assay [1] worked out at 8.1%.

With Ac-HLDAMDSNLDNLQTMLSSHGFSVDTSALLD-NH2, the inhibition entry in assay [2] was “Dose-dependent effect”; in assay [1], 64%. Moreover, the half-inhibitory concentration (IC50) in assay [3] was 150 µM.

Consider Ac-IKIRQDSVTKLLTDVQLMKGKQECMDSK-NH2, for which the inhibition in assay [1] was above 100%.

As for Ac-LAMKHENEAL-NH2, the inhibition in assay [1] was determined as 8.2%.

As for Ac-LAMKHENEALWREVASLRQKHAQQQKVVNKL-NH2, the result with DNA was Active.

With Ac-RQKHAQQQKVVNKL-NH2, in assay [1], the inhibition came out at 22%.

On to Ac-WREVASL-NH2, for which the inhibition in assay [1] came out at 27%.
